In ChEMBL document CHEMBL2331335, “Synthesis of hemslecin A derivatives: a new class of hepatitis B virus inhibitors” (Bioorg Med Chem Lett, 2013):

Assays:
[1] = Selectivity index, ratio of CC50 for human HepG2.2.15 cells to IC50 for HBV infected in human HepG2.2.15 cells assessed as inhibition of viral e antigen production; format: functional
How it was run: (§1)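 Selectivity index was calculated as CC50 (HepG 2.2.15 cytotoxicity) divided by IC50 for the given marker (HBV DNA replication, HBeAg or HBsAg), all measured in HepG 2.2.15 cells.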

[2] = Selectivity index, ratio of CC50 for human HepG2.2.15 cells to IC50 for HBV infected in human HepG2.2.15 cells assessed as inhibition of viral surface antigen production; format: functional; how it was run: as §1
[3] = Cytotoxicity against human HepG2.2.15 cells; format: cell-based, HepG2 2.2.15
How it was run: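 Cytotoxicity was tested in HepG 2.2.15 cells alongside the anti-HBV assay. CC50 was taken as the compound concentration required to destroy 50% of the cells.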

Hepatitis B virus [4] = assay: Antiviral activity against HBV infected in human HepG2.2.15 cells assessed as inhibition of viral DNA replication; format: functional, organism-based; details: HepG2 2.2.15
How it was run: (§2)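 Assayed in HBV-producing HepG 2.2.15 cells, with tenofovir as positive control. HBsAg, HBeAg and HBV DNA replication were each measured, and IC50 was taken as the compound concentration giving 50% inhibition of the given marker.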

[5] = Selectivity index, ratio of CC50 for human HepG2.2.15 cells to IC50 for HBV infected in human HepG2.2.15 cells assessed as inhibition of viral DNA replication; format: functional; how it was run: as §1
Hepatitis B virus [6] = assay: Antiviral activity against HBV infected in human HepG2.2.15 cells assessed as inhibition of viral surface antigen production; format: functional, organism-based; details: HepG2 2.2.15; how it was run: as §2
Hepatitis B virus [7] = assay: Antiviral activity against HBV infected in human HepG2.2.15 cells assessed as inhibition of viral e antigen production; format: functional, organism-based; details: HepG2 2.2.15; how it was run: as §2

SMILES	Ratio CC50/IC50 [1]	Ratio CC50/IC50 [2]	CC50 [3] [µM]	IC50 (Hepatitis B virus [4]) [µM]	Ratio CC50/IC50 [5]	IC50 (Hepatitis B virus [6]) [µM]	IC50 (Hepatitis B virus [7]) [µM]
C[C@H](Cn1cnc2c(N)ncnc21)OCP(=O)(O)O [TENOFOVIR ANHYDROUS]	>1.5	>1.1	> 1740	0.49	>3571.4	1570	–
COc1cccc(/C=C/C(=O)O[C@H]2C[C@@H]3C(=CC[C@@H]4[C@@]3(C)C(=O)C[C@]3(C)[C@@H]([C@@](C)(O)C(=O)CCC(C)(C)OC(C)=O)[C@H](OC(=O)/C=C/c5cccc(OC)c5)C[C@@]43C)C(C)(C)[C@@H]2OC(=O)/C=C/c2cccc(OC)c2)c1	–	–	> 719	51.2	>14	> 719	> 719
CC(=O)O[C@H]1C[C@H]2[C@]3(C)C(=O)C[C@]4(C)[C@@H]([C@@](C)(O)C(=O)CCC(C)(C)OC(C)=O)[C@H](OC(C)=O)C[C@@]4(C)[C@@H]3C[C@@H](O)[C@@]2(OC(=O)c2cccc(Cl)c2)C(C)(C)[C@@H]1OC(C)=O	>3.2	>5.9	> 1050	> 1050	–	178	327
CC(=O)OC(C)(C)CCC(=O)[C@](C)(O)[C@H]1[C@H](O)C[C@@]2(C)[C@@H]3C[C@@H](O)[C@]4(OC(=O)c5cccc(Cl)c5)[C@@H](C[C@H](O)[C@@H](O)C4(C)C)[C@]3(C)C(=O)C[C@]12C	11.9	15.3	366	7.2	50.9	24	30.9
CCOCC(=O)O[C@H]1C[C@H]2[C@]3(C)C(=O)C[C@]4(C)[C@@H]([C@@](C)(O)C(=O)CCC(C)(C)OC(C)=O)[C@H](OC(=O)COCC)C[C@@]4(C)[C@@H]3C[C@H]3O[C@]32C(C)(C)[C@@H]1OC(=O)COCC	–	–	> 633	> 633	–	> 633	> 633
CC(=O)O[C@H]1C[C@@H]2C(=CC[C@@H]3[C@@]2(C)C(=O)C[C@]2(C)[C@@H]([C@@](C)(O)C(=O)CCC(C)(C)OC(C)=O)[C@H](OC(C)=O)C[C@@]32C)C(C)(C)[C@@H]1OC(C)=O	–	–	> 807	17.3	>46.6	> 807	> 807
CC(=O)OC(C)(C)CCC(=O)[C@](C)(O)[C@H]1[C@H](O)C[C@@]2(C)[C@@H]3C[C@H]4O[C@@]45[C@@H](C[C@H](O)[C@@H](O)C5(C)C)[C@]3(C)C(=O)C[C@]12C	–	–	> 1740	11.6	>150.5	> 1740	> 1740
CC(=O)O[C@H]1C[C@H]2[C@]3(C)C(=O)C[C@]4(C)[C@@H]([C@@](C)(O)C(=O)CCC(C)(C)OC(C)=O)[C@H](OC(C)=O)C[C@@]4(C)[C@@H]3C[C@H]3O[C@]32C(C)(C)[C@@H]1OC(C)=O	–	–	> 961	> 961	–	> 961	> 961
CCC(=O)O[C@H]1C[C@H]2[C@]3(C)C(=O)C[C@]4(C)[C@@H]([C@@](C)(O)C(=O)CCC(C)(C)OC(C)=O)[C@H](OC(=O)CC)C[C@@]4(C)[C@@H]3C[C@H]3O[C@]32C(C)(C)[C@@H]1OC(=O)CC	–	>2.2	> 1670	> 1670	–	768	> 1670
CCC(=O)O[C@H]1C[C@@H]2C(=CC[C@@H]3[C@@]2(C)C(=O)C[C@]2(C)[C@@H]([C@@](C)(O)C(=O)CCC(C)(C)OC(C)=O)[C@H](O)C[C@@]32C)C(C)(C)[C@@H]1O	8.7	8.1	126	4.7	–	15.6	14.4
CCOCC(=O)O[C@H]1C[C@@H]2C(=CC[C@@H]3[C@@]2(C)C(=O)C[C@]2(C)[C@@H]([C@@](C)(O)C(=O)CCC(C)(C)OC(=O)COCC)[C@H](OC(=O)COCC)C[C@@]32C)C(C)(C)[C@@H]1OC(=O)COCC	–	>6.4	> 1450	81.4	>17.8	225	> 1450
CCOCC(=O)O[C@H]1C[C@H]2[C@]3(C)C(=O)C[C@]4(C)[C@@H]([C@@](C)(O)C(=O)CCC(C)(C)OC(C)=O)[C@H](OC(=O)COCC)C[C@@]4(C)[C@@H]3C[C@@H](O)[C@@]2(OC(=O)c2cccc(Cl)c2)C(C)(C)[C@@H]1OC(=O)COCC	–	–	> 710	> 710	–	> 710	> 710
